Values belong to the molecule of their own block, whether it stands above or below them.
Columns and labels:
[1] = biological target: T1, cGMP-specific 3',5'-cyclic phosphodiesterase (Homo sapiens, UniProt O76074); experiment: Inhibition of recombinant full length GST-tagged PDE5A1 (unknown origin) expressed in baculovirus infected Sf9 insect cells using TAMRA-cGMP as substrate incubated for 1.5 hrs by IMAP-FP assay
[2] = Protein binding in human plasma assessed as bound fraction by HPLC-MS/MS analysis; assay type: ADME, cell-free
How it was run: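 Human plasma spiked with compound at 10 μM, 1% DMSO final. Dialyzed against PBS pH 7.4 for 4 h at 37 °C. Both compartments diluted, acetonitrile-precipitated and quantified by HPLC-MS/MS. An undialyzed spiked control served for recovery; duplicates.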

[3] = biological target: T2, Dual specificity calcium/calmodulin-dependent 3',5'-cyclic nucleotide phosphodiesterase 1A (Homo sapiens, UniProt P54750); experiment: Inhibition of recombinant full length GST-tagged PDE1A (unknown origin) expressed in baculovirus infected Sf9 insect cells using FAM-cAMP as substrate incubated for 1.5 hrs by IMAP-FP assay
How it was run: (§1)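 PDE enzymes incubated with compound or vehicle and 50 nM TAMRA-cGMP or FAM-cAMP substrate for 1.5 h at 30 °C. Activity read by IMAP fluorescence polarization. IC50 from 10 concentrations, at least two replicates each, fitted by four-parameter logistic. Dose–response repeated at least twice; mean of at least two experiments.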

[4] = biological target: T2, Dual specificity calcium/calmodulin-dependent 3',5'-cyclic nucleotide phosphodiesterase 1A; experiment: Inhibition of recombinant full length GST-tagged PDE1A (unknown origin) expressed in baculovirus infected Sf9 insect cells using TAMRA-cGMP as substrate incubated for 1.5 hrs by IMAP-FP assay; how it was run: as §1
[5] = biological target: T3, cGMP-dependent 3',5'-cyclic phosphodiesterase (Homo sapiens, UniProt O00408); experiment: Inhibition of recombinant full length GST-tagged PDE2A (unknown origin) expressed in baculovirus infected Sf9 insect cells using FAM-cAMP as substrate incubated for 1.5 hrs by IMAP-FP assay; how it was run: as §1
[6] = biological target: T3, cGMP-dependent 3',5'-cyclic phosphodiesterase; experiment: Inhibition of recombinant full length GST-tagged PDE2A (unknown origin) expressed in baculovirus infected Sf9 insect cells using TAMRA-cGMP as substrate incubated for 1.5 hrs by IMAP-FP assay; how it was run: as §1
[7] = biological target: T4, cGMP-inhibited 3',5'-cyclic phosphodiesterase 3A (Homo sapiens, UniProt Q14432); experiment: Inhibition of recombinant GST-tagged PDE3A (669 to end residues) (unknown origin) expressed in baculovirus infected Sf9 insect cells using FAM-cAMP as substrate incubated for 1.5 hrs by IMAP-FP assay; how it was run: as §1
[8] = biological target: T4, cGMP-inhibited 3',5'-cyclic phosphodiesterase 3A; experiment: Inhibition of recombinant GST-tagged PDE3A (669 to end residues) (unknown origin) expressed in baculovirus infected Sf9 insect cells using TAMRA-cGMP as substrate incubated for 1.5 hrs by IMAP-FP assay; how it was run: as §1
[9] = biological target: 3',5'-cyclic-AMP phosphodiesterase 4B (Homo sapiens, UniProt Q07343); experiment: Inhibition of recombinant full length GST-tagged PDE4B2 (unknown origin) expressed in baculovirus infected Sf9 insect cells using FAM-cAMP as substrate incubated for 1.5 hrs by IMAP-FP assay; how it was run: as §1
[10] = biological target: Cone cGMP-specific 3',5'-cyclic phosphodiesterase subunit alpha' (Homo sapiens, UniProt P51160); experiment: Inhibition of recombinant full length GST-tagged PDE6C (unknown origin) expressed in baculovirus infected Sf9 insect cells using TAMRA-cGMP as substrate incubated for 1.5 hrs by IMAP-FP assay; how it was run: as §1
[11] = biological target: High affinity 3',5'-cyclic-AMP phosphodiesterase 7A (Homo sapiens, UniProt Q13946); experiment: Inhibition of recombinant GST-tagged PDE7A (122 to end residues) (unknown origin) expressed in baculovirus infected Sf9 insect cells using FAM-cAMP as substrate incubated for 1.5 hrs by IMAP-FP assay; how it was run: as §1
[12] = biological target: High affinity cAMP-specific and IBMX-insensitive 3',5'-cyclic phosphodiesterase 8A (Homo sapiens, UniProt O60658); experiment: Inhibition of recombinant GST-tagged full length PDE8A1 (unknown origin) expressed in baculovirus infected Sf9 insect cells using FAM-cAMP as substrate incubated for 1.5 hrs by IMAP-FP assay; how it was run: as §1
[13] = biological target: T5, cAMP and cAMP-inhibited cGMP 3',5'-cyclic phosphodiesterase 10A (Homo sapiens, UniProt Q9Y233); experiment: Inhibition of recombinant GST-tagged full length PDE10A2 (unknown origin) expressed in baculovirus infected Sf9 insect cells using FAM-cAMP as substrate incubated for 1.5 hrs by IMAP-FP assay; how it was run: as §1
[14] = biological target: T5, cAMP and cAMP-inhibited cGMP 3',5'-cyclic phosphodiesterase 10A; experiment: Inhibition of recombinant GST-tagged full length PDE10A2 (unknown origin) expressed in baculovirus infected Sf9 insect cells using TAMRA-cGMP as substrate incubated for 1.5 hrs by IMAP-FP assay; how it was run: as §1
[15] = biological target: T6, Dual 3',5'-cyclic-AMP and -GMP phosphodiesterase 11A (Homo sapiens, UniProt Q9HCR9); experiment: Inhibition of recombinant GST-tagged full length PDE11A4 (unknown origin) expressed in baculovirus infected Sf9 insect cells using FAM-cAMP as substrate incubated for 1.5 hrs by IMAP-FP assay; how it was run: as §1
[16] = biological target: T6, Dual 3',5'-cyclic-AMP and -GMP phosphodiesterase 11A; experiment: Inhibition of recombinant GST-tagged full length PDE11A4 (unknown origin) expressed in baculovirus infected Sf9 insect cells using TAMRA-cGMP as substrate incubated for 1.5 hrs by IMAP-FP assay; how it was run: as §1
Homo sapiens [17] = species on record: Homo sapiens; experiment: Selectivity ratio of IC50 for recombinant full length GST-tagged PDE6C (unknown origin) expressed in baculovirus infected Sf9 insect cells to IC50 for recombinant full length GST-tagged PDE5A1 (unknown origin) expressed in baculovirus infected Sf9 insect cells using TAMRA-cGMP as substrate incubated for 1.5 hrs by IMAP-FP assay using TAMRA-cGMP as substrate incubated for 1.5 hrs by IMAP-FP assay
Homo sapiens [18] = species on record: Homo sapiens; experiment: Selectivity ratio of IC50 for recombinant GST-tagged full length PDE11A4 (unknown origin) expressed in baculovirus infected Sf9 insect cells to IC50 for recombinant full length GST-tagged PDE5A1 (unknown origin) expressed in baculovirus infected Sf9 insect cells using TAMRA-cGMP as substrate incubated for 1.5 hrs by IMAP-FP assay using TAMRA-cGMP as substrate incubated for 1.5 hrs by IMAP-FP assay
[19] = biological target: T1, cGMP-specific 3',5'-cyclic phosphodiesterase; experiment: Inhibition of PDE5A in HEK293 cells stably transfected with cGMP biosensor assessed as increase in SNP-induced intracellular cGMP level measured after 90 mins by luminescence assay; assay type: cell-based
[20] = biological target: High affinity cGMP-specific 3',5'-cyclic phosphodiesterase 9A (Homo sapiens, UniProt O76083); experiment: Inhibition of recombinant GST-tagged full length PDE9A2 (unknown origin) expressed in baculovirus infected Sf9 insect cells using substrate incubated for 1.5 hrs by IMAP-FP assay
in vitro = conditions: human, microsomes

T6 sequence (Q9HCR9 whole entry): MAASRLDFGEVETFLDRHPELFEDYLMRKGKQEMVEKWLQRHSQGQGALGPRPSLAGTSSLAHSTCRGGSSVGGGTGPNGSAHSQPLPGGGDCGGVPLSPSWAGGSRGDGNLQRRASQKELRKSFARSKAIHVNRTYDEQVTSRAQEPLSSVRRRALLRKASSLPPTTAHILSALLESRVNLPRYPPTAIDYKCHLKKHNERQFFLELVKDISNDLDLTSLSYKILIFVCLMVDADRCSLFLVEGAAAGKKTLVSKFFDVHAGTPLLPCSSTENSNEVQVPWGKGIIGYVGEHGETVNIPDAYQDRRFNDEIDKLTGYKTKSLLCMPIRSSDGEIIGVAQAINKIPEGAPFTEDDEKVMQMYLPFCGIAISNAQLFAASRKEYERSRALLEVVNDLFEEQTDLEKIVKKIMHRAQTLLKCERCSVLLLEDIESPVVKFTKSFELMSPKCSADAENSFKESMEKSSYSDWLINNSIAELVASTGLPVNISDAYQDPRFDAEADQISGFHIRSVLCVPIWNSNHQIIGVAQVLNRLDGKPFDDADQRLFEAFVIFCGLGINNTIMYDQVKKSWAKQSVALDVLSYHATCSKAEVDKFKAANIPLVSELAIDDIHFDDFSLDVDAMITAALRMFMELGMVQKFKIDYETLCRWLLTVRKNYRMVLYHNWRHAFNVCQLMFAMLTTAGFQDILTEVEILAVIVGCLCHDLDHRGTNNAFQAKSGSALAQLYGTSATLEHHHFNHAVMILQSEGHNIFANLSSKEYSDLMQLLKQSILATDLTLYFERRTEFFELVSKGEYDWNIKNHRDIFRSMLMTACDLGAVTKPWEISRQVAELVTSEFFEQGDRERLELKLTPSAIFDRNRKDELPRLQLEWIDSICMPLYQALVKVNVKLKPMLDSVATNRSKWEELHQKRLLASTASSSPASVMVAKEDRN
T3 sequence (O00408 whole entry): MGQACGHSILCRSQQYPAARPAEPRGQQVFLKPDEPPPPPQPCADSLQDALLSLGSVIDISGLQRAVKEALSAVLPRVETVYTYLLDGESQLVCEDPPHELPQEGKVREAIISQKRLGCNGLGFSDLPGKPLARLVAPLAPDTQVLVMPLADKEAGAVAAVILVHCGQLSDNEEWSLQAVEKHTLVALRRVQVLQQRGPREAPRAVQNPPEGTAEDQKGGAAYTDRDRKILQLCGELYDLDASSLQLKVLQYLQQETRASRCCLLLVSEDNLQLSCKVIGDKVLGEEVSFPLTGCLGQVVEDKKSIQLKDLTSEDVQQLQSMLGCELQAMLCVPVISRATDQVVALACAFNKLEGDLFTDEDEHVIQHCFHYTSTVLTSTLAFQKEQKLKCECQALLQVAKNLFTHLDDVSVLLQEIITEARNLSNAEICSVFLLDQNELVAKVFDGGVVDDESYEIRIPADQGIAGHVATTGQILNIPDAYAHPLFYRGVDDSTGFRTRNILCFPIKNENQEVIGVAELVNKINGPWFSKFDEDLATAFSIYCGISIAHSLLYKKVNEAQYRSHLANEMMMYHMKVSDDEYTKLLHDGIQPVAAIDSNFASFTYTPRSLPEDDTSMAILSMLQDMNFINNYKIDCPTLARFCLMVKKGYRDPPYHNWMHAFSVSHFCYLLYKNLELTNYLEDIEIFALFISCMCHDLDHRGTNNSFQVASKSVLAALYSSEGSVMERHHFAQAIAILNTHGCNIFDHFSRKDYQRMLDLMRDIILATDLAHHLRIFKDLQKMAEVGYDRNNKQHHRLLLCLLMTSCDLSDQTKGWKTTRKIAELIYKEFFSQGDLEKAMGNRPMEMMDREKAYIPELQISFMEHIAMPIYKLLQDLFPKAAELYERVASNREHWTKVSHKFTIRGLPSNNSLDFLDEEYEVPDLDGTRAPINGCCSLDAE
T2 sequence (P54750 whole entry): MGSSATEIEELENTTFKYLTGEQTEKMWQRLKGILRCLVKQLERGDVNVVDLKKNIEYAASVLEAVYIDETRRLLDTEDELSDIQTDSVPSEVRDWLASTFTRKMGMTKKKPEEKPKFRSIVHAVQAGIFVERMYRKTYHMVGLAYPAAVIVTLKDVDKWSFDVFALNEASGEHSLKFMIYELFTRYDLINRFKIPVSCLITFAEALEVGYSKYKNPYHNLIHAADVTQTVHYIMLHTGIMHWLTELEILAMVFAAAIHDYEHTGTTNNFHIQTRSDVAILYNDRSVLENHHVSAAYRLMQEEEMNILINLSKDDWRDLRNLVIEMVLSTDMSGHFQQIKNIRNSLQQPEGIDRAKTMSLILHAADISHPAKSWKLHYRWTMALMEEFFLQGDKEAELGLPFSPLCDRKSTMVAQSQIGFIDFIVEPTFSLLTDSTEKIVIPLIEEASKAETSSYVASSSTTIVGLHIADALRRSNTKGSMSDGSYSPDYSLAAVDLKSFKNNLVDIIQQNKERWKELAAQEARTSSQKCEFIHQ
T5 sequence (Q9Y233 whole entry): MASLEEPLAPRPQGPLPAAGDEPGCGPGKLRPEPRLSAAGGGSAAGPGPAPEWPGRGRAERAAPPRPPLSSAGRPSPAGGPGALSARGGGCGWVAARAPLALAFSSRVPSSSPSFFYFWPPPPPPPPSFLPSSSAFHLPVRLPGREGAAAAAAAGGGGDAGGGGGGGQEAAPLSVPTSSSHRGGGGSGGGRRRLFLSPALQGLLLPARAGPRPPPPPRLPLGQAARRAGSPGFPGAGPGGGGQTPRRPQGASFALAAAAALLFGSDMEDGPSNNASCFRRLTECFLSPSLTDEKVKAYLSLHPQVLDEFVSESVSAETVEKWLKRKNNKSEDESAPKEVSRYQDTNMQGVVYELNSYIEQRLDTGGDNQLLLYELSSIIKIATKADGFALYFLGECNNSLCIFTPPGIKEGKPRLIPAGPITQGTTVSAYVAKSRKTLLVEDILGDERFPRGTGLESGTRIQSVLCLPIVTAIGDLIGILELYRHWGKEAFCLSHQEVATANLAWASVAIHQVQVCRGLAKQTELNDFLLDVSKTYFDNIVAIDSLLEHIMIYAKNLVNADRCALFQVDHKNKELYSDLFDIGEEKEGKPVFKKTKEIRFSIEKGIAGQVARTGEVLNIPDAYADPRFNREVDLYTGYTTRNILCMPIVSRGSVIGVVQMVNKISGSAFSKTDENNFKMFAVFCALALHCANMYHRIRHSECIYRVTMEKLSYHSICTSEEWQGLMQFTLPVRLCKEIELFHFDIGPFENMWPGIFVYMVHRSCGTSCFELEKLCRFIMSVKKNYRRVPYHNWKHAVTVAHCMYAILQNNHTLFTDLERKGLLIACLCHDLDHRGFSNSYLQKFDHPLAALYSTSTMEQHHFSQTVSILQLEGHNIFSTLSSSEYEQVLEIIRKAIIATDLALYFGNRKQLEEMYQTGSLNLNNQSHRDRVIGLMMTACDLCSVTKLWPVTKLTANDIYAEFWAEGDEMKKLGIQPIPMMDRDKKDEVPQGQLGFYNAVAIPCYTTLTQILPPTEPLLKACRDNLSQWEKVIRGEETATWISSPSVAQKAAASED
T4 sequence (Q14432 whole entry): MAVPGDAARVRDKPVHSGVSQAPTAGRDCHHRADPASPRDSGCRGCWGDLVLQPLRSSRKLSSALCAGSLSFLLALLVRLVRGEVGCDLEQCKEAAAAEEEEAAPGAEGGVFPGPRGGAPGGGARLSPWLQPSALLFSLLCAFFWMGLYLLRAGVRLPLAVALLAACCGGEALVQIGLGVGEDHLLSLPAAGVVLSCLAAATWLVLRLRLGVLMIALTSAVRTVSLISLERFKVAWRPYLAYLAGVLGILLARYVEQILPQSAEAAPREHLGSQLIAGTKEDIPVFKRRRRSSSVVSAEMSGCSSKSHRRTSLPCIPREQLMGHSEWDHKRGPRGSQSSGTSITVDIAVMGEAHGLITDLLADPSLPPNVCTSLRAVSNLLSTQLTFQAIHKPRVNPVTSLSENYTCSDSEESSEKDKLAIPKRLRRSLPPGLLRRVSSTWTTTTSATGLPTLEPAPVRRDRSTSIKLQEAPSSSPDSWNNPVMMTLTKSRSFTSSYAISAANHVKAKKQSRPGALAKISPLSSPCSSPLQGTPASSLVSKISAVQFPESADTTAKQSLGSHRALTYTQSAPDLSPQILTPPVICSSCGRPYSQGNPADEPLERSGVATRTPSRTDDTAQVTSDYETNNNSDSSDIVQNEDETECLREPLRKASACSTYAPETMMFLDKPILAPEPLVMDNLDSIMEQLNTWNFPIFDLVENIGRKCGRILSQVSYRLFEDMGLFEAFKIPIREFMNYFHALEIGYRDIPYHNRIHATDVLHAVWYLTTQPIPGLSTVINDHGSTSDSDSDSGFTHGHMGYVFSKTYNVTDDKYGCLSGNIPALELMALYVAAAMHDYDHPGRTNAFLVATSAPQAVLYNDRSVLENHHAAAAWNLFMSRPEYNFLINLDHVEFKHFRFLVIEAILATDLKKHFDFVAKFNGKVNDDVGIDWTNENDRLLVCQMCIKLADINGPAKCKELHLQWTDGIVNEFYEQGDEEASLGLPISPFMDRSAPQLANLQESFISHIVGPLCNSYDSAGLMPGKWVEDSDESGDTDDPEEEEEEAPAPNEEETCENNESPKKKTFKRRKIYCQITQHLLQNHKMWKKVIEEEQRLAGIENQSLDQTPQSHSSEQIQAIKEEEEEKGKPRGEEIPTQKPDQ
High affinity 3',5'-cyclic-AMP phosphodiesterase 7A, sequence (Q13946 whole entry): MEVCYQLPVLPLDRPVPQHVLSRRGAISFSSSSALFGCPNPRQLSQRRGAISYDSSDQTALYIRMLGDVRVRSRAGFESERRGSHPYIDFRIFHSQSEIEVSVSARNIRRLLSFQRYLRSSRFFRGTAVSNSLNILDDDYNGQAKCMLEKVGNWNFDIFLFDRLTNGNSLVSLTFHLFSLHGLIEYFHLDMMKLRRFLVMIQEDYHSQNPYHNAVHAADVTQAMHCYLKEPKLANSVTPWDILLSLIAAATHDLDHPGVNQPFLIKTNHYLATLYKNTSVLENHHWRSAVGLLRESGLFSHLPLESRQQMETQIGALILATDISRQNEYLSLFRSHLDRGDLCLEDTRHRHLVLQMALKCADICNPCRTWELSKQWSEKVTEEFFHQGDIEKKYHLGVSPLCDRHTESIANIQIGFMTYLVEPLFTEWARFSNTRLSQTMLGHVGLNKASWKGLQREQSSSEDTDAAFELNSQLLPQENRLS

IC50 [1]: 0.33 µM
SMILES: COc1ccc(C2CC(c3ccccc3O)=NN2c2ccc(C(=O)O)cc2)cc1 (racemic)

IC50 [1]: 0.13 µM
SMILES: COc1ccc(C2CC(c3ccccc3C)=NN2c2ccc(C(=O)O)cc2)cc1F (centres undefined)

IC50 [1]: 10 µM
SMILES: CC(C)(C)C1=NN(c2ccc(C(=O)O)cc2)C(c2ccc(OC(F)(F)F)cc2)C1 (centres undefined)

IC50 [1]: 0.5 µM
SMILES: COc1ccc(C2CC(c3ccccc3C)=NN2c2ccc(C(=O)O)cc2)cc1 (centres undefined)

PPB [2]: 98%
SMILES: CCCC(=O)Nc1ccc(OCC(O)CNC(C)C)c(C(C)=O)c1 (centres undefined) [ACEBUTOLOL]

IC50 [1]: 0.2 µM
SMILES: CCOc1c(F)cc(C2CC(C(C)(C)C)=NN2c2ccc(C(=O)O)cc2)cc1F (centres undefined)

IC50 [1]: 0.004 µM
IC50 [3]: > 10 µM
IC50 [4]: > 10 µM
IC50 [5]: > 10 µM
IC50 [6]: > 10 µM
IC50 [7]: > 10 µM
IC50 [8]: > 10 µM
IC50 [9]: > 10 µM
IC50 [10]: > 10 µM
IC50 [11]: > 10 µM
IC50 [12]: > 10 µM
IC50 [13]: > 10 µM
IC50 [14]: > 10 µM
IC50 [15]: > 10 µM
IC50 [16]: > 10 µM
EC50 [19]: 4.1 µM
IC50 [20]: > 10 µM
SMILES: COc1ccc(C2CC(C(C)(C)C)=NN2c2ccc(C(=O)N3CCN(C)CC3)cc2)c(F)c1F (centres undefined)
Ratio IC50 (Homo sapiens [17]): > 2500
Ratio IC50 (Homo sapiens [18]): > 2500

IC50 [1]: 2.5 µM
SMILES: COc1ccc(C2CC(c3ccc(O)cc3)=NN2c2ccc(C(=O)O)cc2)cc1 (centres undefined)

half-life at 1 h, 1 µM (in vitro): > 1 h
SMILES: CC(C)NCC(O)COc1cccc2ccccc12 (centres undefined) [PROPRANOLOL]

IC50 [1]: 0.029 µM
SMILES: COc1ccc(C2CC(c3ccccc3C)=NN2c2ccc(C(=O)N3CCOCC3)cc2)cc1 (centres undefined)

IC50 [1]: 0.41 µM
SMILES: CCCCNC(=O)c1ccc(N2N=C(C(C)(C)C)CC2c2ccc(OC)c(F)c2)cc1 (centres undefined)

IC50 [1]: 1.19 µM
SMILES: COc1ccc(C2CC(c3ccccc3)=NN2c2ccc(C(=O)O)cc2)cc1F (centres undefined)

IC50 [1]: 0.078 µM
SMILES: COc1ccc(C2CC(c3ccccc3)=NN2c2ccc(C(=O)N3CCN(C)CC3)cc2)cc1 (centres undefined)

IC50 [1]: 0.13 µM
SMILES: CCOc1c(F)cc(C2CC(C(C)(C)C)=NN2c2ccc(C(=O)N3CCN(C)CC3)cc2)cc1F (centres undefined)

IC50 [1]: 0.04 µM
IC50 [3]: > 10 µM
IC50 [4]: > 10 µM
IC50 [5]: > 10 µM
IC50 [6]: > 10 µM
IC50 [7]: > 10 µM
IC50 [8]: > 10 µM
IC50 [9]: > 10 µM
IC50 [10]: > 10 µM
IC50 [11]: > 10 µM
IC50 [12]: > 10 µM
IC50 [13]: > 10 µM
IC50 [14]: > 10 µM
IC50 [15]: > 10 µM
IC50 [16]: > 10 µM
EC50 [19]: 13.8 µM
IC50 [20]: > 10 µM
SMILES: COc1ccc(C2CC(c3ccccc3C)=NN2c2ccc(C(=O)N3CCN(C)CC3)cc2)cc1F (centres undefined)
Ratio IC50 (Homo sapiens [17]): > 250
Ratio IC50 (Homo sapiens [18]): > 250

IC50 [1]: 1.29 µM
SMILES: COc1cc(C2CC(C(C)(C)C)=NN2c2ccc(C(=O)N3CCN(C)CC3)cc2)ccc1F (centres undefined)

IC50 [1]: 0.06 µM
SMILES: COc1ccc(C2CC(C(C)(C)C)=NN2c2ccc(C(=O)O)cc2)c(F)c1F (centres undefined)

IC50 [1]: 1.2 µM
SMILES: CCCCNC(=O)c1ccc(N2N=C(C(C)(C)C)CC2c2ccc(OC)cc2)cc1 (centres undefined)
